Results published in ChEMBL document CHEMBL1150328, “Acetic acid aldose reductase inhibitors bearing a five-membered heterocyclic core with potent topical activity in a visual impairment rat model” (J Med Chem, 2008).
The source made the active and inactive calls. The rule behind the calls is not given here.

What was measured:
[1] = Inhibition of ALR1 in Sprague-Dawley rat kidney by spectrophotometry; type: tissue-based
How it was run: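 Rat kidney enzyme from 3 vol 10 mM sodium phosphate pH 7.2 homogenate (0.25 M sucrose, EDTA, β-mercaptoethanol), 40-75% ammonium sulfate cut, dialyzed. 37 °C, 0.25 mL 20 mM sodium D-glucuronate, 0.25 mL 0.12 mM NADPH, 0.1 M phosphate pH 7.2, 1 mL total. NADPH oxidation followed at 340 nm against a substrate-free blank.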

[2] = (§1) Inhibition of ALR2 in Sprague-Dawley rat lens by spectrophotometry; type: tissue-based, Lens of camera-type eye
How it was run: (§2)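 Rat lens extract, ammonium sulfate fractionated and dialyzed. 30 °C, 0.1 M sodium phosphate pH 6.2 with 0.25 mL 10 mM D,L-glyceraldehyde and 0.25 mL 0.104 mM NADPH in 1 mL total. Preincubated 10 min without substrate, then read 5 min at 340 nm against a substrate-free blank. Screened at 10^-4 M, then 10^-5 to 10^-8 M. IC50 by linear regression of log-dose curve, ≥4 concentrations.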

Rattus norvegicus [3] = species: Rattus norvegicus; assay: Inhibition of ALR2 in Sprague-Dawley rat lens at >100 uM by spectrophotometry; type: tissue-based; conditions: Lens of camera-type eye; how it was run: as §2
Rattus norvegicus [4] = species: Rattus norvegicus; assay: as §1; type: tissue-based; conditions: Lens of camera-type eye; how it was run: as §2
Rattus norvegicus [5] = assay: Prevention of cataract development in severely galactosemic Sprague-Dawley Albino rat administered four timely daily as 3% eye-drop solution in precorneal region for 21 days; type: functional, organism-based
How it was run: (§3)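 Sprague-Dawley rats, 45-55 g, on 50% D-galactose chow, 15 per group. Both eyes dosed four times daily with 3% eye-drops or vehicle, starting one day before the diet switch. Lenses examined by slit-lamp after 1% atropine dilation at baseline and days 6, 8, 10, 14, 21. Graded stages 0-4, animals per stage counted, Mann-Whitney U-test.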

Rattus norvegicus [6] = assay: Prevention of cataract development in severely galactosemic Sprague-Dawley Albino rat assessed as lens opacification administered four timely daily as 3% eye-drop solution in precorneal region for 16 days by slit-lamp microscopy; type: functional, organism-based; conditions: Lens of camera-type eye
Rattus norvegicus [7] = assay: Prevention of cataract development in severely galactosemic Sprague-Dawley Albino rat assessed as lens opacification administered four timely daily as 3% eye-drop solution in precorneal region for 13 days by slit-lamp microscopy; type: functional, organism-based; conditions: Lens of camera-type eye
Rattus norvegicus [8] = assay: Prevention of cataract development in severely galactosemic Sprague-Dawley Albino rat assessed as lens opacification administered four timely daily as 3% eye-drop solution in precorneal region for 17 days by slit-lamp microscopy; type: functional, organism-based; conditions: Lens of camera-type eye
Rattus norvegicus [9] = assay: Prevention of cataract development in severely galactosemic Sprague-Dawley Albino rat assessed as lens opacification administered four timely daily as 3% eye-drop solution in precorneal region for 15 days by slit-lamp microscopy; type: functional, organism-based; conditions: Lens of camera-type eye
Rattus norvegicus [10] = assay: Prevention of cataract development in severely galactosemic Sprague-Dawley Albino rat assessed as lens opacification administered four timely daily as 3% eye-drop solution in precorneal region for 12 days by slit-lamp microscopy; type: functional, organism-based; conditions: Lens of camera-type eye
Rattus norvegicus [11] = assay: Prevention of cataract development in severely galactosemic Sprague-Dawley Albino rat assessed as lens opacification administered four timely daily as 3% eye-drop solution in precorneal region for 18 days by slit-lamp microscopy; type: functional, organism-based; conditions: Lens of camera-type eye
Rattus norvegicus [12] = assay: Prevention of cataract development in severely galactosemic Sprague-Dawley Albino rat assessed as lens opacification administered four timely daily as 3% eye-drop solution in precorneal region for 11 days by slit-lamp microscopy; type: functional, organism-based; conditions: Lens of camera-type eye
Rattus norvegicus [13] = assay: Prevention of cataract development in severely galactosemic Sprague-Dawley Albino rat assessed as lens opacification administered four timely daily as 3% eye-drop solution in precorneal region for 14 days by slit-lamp microscopy; type: functional, organism-based; conditions: Lens of camera-type eye; how it was run: as §3
Rattus norvegicus [14] = assay: Prevention of cataract development in severely galactosemic Sprague-Dawley Albino rat assessed as lens opacification administered four timely daily as 3% eye-drop solution in precorneal region for 21 days by slit-lamp microscopy; type: functional, organism-based; conditions: Lens of camera-type eye; how it was run: as §3
Rattus norvegicus [15] = assay: Prevention of cataract development in severely galactosemic Sprague-Dawley Albino rat assessed as lens opacification administered four timely daily as 3% eye-drop solution in precorneal region for 19 days by slit-lamp microscopy; type: functional, organism-based; conditions: Lens of camera-type eye
Rattus norvegicus [16] = assay: Prevention of cataract development in severely galactosemic Sprague-Dawley Albino rat assessed as lens opacification administered four timely daily as 3% eye-drop solution in precorneal region for 20 days by slit-lamp microscopy; type: functional, organism-based; conditions: Lens of camera-type eye

Structure (SMILES)	IC50 [1]	IC50 [2]	further results
O=C(O)Cc1nc(Cc2ccc(C(F)(F)F)cc2)no1	> 10 µM	6.3 µM	–
O=C(O)Cc1nc(Cc2cccc([N+](=O)[O-])c2)no1	> 10 µM	0.3 µM	–
O=C(O)Cc1nc(-c2ccc(F)cc2)no1	> 10 µM	8.43 µM	–
COc1ccc(Cc2noc(CC(=O)O)n2)cc1	> 10 µM	8.18 µM	–
O=C(O)Cc1coc(-c2ccccc2)n1	–	–	Activity (Rattus norvegicus [3]): Active; Activity (Rattus norvegicus [4]): inactive
O=C(O)Cc1nc(-c2ccc(Br)cc2)no1	> 10 µM	0.69 µM	–
COc1ccc(-c2noc(CC(=O)O)n2)cc1	> 10 µM	0.27 µM	Activity (Rattus norvegicus [5]): Active; Activity (Rattus norvegicus [6]): Active; Activity (Rattus norvegicus [7]): Active; Activity (Rattus norvegicus [8]): Active; Activity (Rattus norvegicus [9]): Active; Activity (Rattus norvegicus [10]): Active; Activity (Rattus norvegicus [11]): Active; Activity (Rattus norvegicus [12]): Active; Activity (Rattus norvegicus [13]): Active; Activity (Rattus norvegicus [14]): Active
O=C(O)Cc1nc(Cc2ccccc2)no1	> 10 µM	28.4 µM	–
O=C(O)Cc1nc(-c2cccc([N+](=O)[O-])c2)no1	> 10 µM	0.71 µM	–
Cc1ccc(Cc2noc(CC(=O)O)n2)cc1	> 10 µM	5.29 µM	–
O=C(O)Cc1nc(-c2ccccc2)no1	> 10 µM	3.33 µM	–
O=C(O)Cc1nc(Cc2ccc(F)cc2)no1	> 10 µM	21.7 µM	–
COc1ccc2c(C(=S)N(C)CC(=O)O)cccc2c1C(F)(F)F [TOLRESTAT]	> 10 µM	0.05 µM	Activity (Rattus norvegicus [15]): Active; Activity (Rattus norvegicus [6]): Active; Activity (Rattus norvegicus [7]): Active; Activity (Rattus norvegicus [16]): Active; Activity (Rattus norvegicus [8]): Active; Activity (Rattus norvegicus [9]): Active; Activity (Rattus norvegicus [10]): Active; Activity (Rattus norvegicus [11]): Active; Activity (Rattus norvegicus [12]): Active; Activity (Rattus norvegicus [13]): Active; Activity (Rattus norvegicus [14]): Active
O=C(O)Cc1nc(Cc2ccc(Br)cc2F)no1	> 10 µM	0.36 µM	–
O=C(O)Cc1coc(-c2ccc(F)cc2)n1	–	–	Activity (Rattus norvegicus [3]): Active; Activity (Rattus norvegicus [4]): inactive
O=C(O)Cc1nc(-c2ccc(Br)cc2F)no1	> 10 µM	2 µM	–
O=C(O)Cc1nc(Cc2ccc(Br)cc2)no1	> 10 µM	1.66 µM	–
Cc1ccc(-c2noc(CC(=O)O)n2)cc1	> 10 µM	2.5 µM	–
O=C(O)Cc1nc(Cc2ccc(Cl)cc2)no1	> 10 µM	5.11 µM	–
O=C(O)Cc1nc(-c2ccc(Cl)cc2)no1	> 10 µM	3.95 µM	–
COc1ccc(-c2nc(CC(=O)O)co2)cc1	–	54.8 µM	–
O=C(O)Cc1nc(-c2ccc(C(F)(F)F)cc2)no1	> 10 µM	1.08 µM	–
Cc1ccc(-c2nc(CC(=O)O)co2)cc1	–	–	Activity (Rattus norvegicus [3]): Active; Activity (Rattus norvegicus [4]): inactive
